Test results from paper PMC8462008 (Bioorganic & medicinal chemistry, 2021).
“Also recorded” adds a separate entry of the source.

Assays:
NF-κB [1] = test: NF-κB luciferase reporter assay in RSV-infected A549 cells; format: cell-based, human; settings: 10 μM
Method in brief: (§1)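 A549 cells transfected in triplicate (FuGene 6) with luciferase plasmids carrying NF-κB binding sites (NF-κB-Luc) or the IRF-3 site (PRDIII-I-Luc, IRF-3-Luc). At 20 h post-transfection, cells were infected with RSV long strain, either MOI 1 with 2 h adsorption then virus removed and 10 μM test compound for 15 h, or MOI 5 with 4 h treatment. Cells were lysed for luciferase. Run at least twice; means ± SE.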

[2] = tested on: RSV-induced cytokines/chemokines; test: RSV-induced cytokine/chemokine induction in SAECs; format: cell-based, human; settings: 10 μM, 4 h posttreatment, RSV MOI 5, SAECs supernatant
Method in brief: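 Primary human small airway epithelial cells from normal distal lung were infected with RSV long strain at MOI 5. Virus was removed at 2 h and cells were treated with 10 μM test compound. Supernatants were collected at 4 h post-treatment and assayed with a multiplex human cytokine/chemokine bead kit (Bio-Plex) per kit instructions. Run at least twice; means ± SE.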

IRF3 [3] = test: IRF3 luciferase reporter assay in RSV-infected A549 cells; format: cell-based, human; settings: 10 μM
Method in brief: as §1

IRF3 [4] = test: RSV-induced IRF3 phosphorylation and nuclear translocation in A549 cells; format: cell-based, human; settings: 10 μM; for IRF-3 total protein level in the cell: cell lysates at 4 h or 15 h of infection
Method in brief: (§2)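 A549 cells, mock or RSV-infected, were treated with 10 μM test compound, either MOI 5 for 4 h or MOI 1 for 15 h. Nuclear extracts were blotted for IRF-3, phospho-IRF3 Ser396, p65, and phospho-p65 Ser276 and Ser536. Total IRF-3 and p65 were measured in whole-cell lysates at 4 h and 15 h. Blots used SDS-PAGE, PVDF and 5% milk block; β-actin was the loading control.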

[5] = tested on: RSV viral proteins (P, M, N, F); test: RSV viral protein expression in A549 cells by western blot; format: cell-based, respiratory syncytial virus (RSV long strain); settings: 10 μM; for RSV protein expression: 4 h, RSV MOI 5, A549, versus control cells; for expression of viral P, M, N and F proteins: 15 h posttreatment, RSV MOI 1, A549
Method in brief: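 A549 cells were infected with RSV long strain, either MOI 1 then 10 μM test compound for 15 h, or MOI 5 then 10 μM for 4 h. Total lysates were resolved by SDS-PAGE and transferred to PVDF. Membranes were blocked in 5% milk/TBS-Tween 20 and probed with biotin-conjugated polyclonal goat anti-RSV or anti-F antibody; β-actin was the loading control.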

RSV = RSV genome copies in infected A549 cells by RT-qPCR; format: cell-based, respiratory syncytial virus (RSV long strain); settings: 10 μM, RSV MOI 1, A549
Method in brief: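 RSV long strain was grown in HEp-2 cells at 37 °C and purified on a sucrose gradient. A549 cells were infected at MOI 1, then treated with 10 μM test compound for 6, 15 or 24 h. Intracellular RSV genome copies were quantified by RT-qPCR at each time point after treatment.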

IRF-3 = test: Poly I:C-activated IRF-3 luciferase reporter in HEK-293 cells; format: cell-based, human; settings: 4 h post-treatment
Method in brief: (§3)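 HEK-293 cells were transiently transfected with IRF-3 (Poly I:C line) or NF-κB (Poly I:C and TNF-α lines) luciferase reporter plasmids. At 15 h post-transfection, cells were stimulated by transfection with Poly I:C or by 10 ng/ml TNF-α and treated with test compound. Luciferase activity was read at 4 h post-treatment. Run at least twice; means ± SE.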

NF-κB [6] = test: TNF-α-induced NF-κB luciferase reporter in HEK-293 cells; format: cell-based, human; settings: 10 ng/ml TNF-α, 4 h post-treatment
Method in brief: as §3

NF-κB [7] = test: Poly I:C-induced NF-κB luciferase reporter in HEK-293 cells; format: cell-based, human; settings: 4 h post-treatment
Method in brief: as §3

p65 = test: RSV-induced p65 phosphorylation and nuclear translocation in A549 cells; format: cell-based, human; settings: 10 μM; for p65 total protein level in the cell: cell lysates at 4 h or 15 h of infection
Method in brief: as §2

A549 cells = test: LDH release cytotoxicity assay; format: cell-based, human; settings: 10 μM, 15 h
Method in brief: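 A549 cells were seeded at 1.5 × 10^4 cells/well for 24 h. The whole medium was then replaced with fresh medium containing 10 μM test compound and 2% FBS; DMSO served as vehicle control. At 15 h, cells were harvested for luminescent LDH-release assay (LDH-Glo kit). Three biological replicates.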

[8] = 4 h posttreatment, RSV MOI 5, A549
[9] = 15 h posttreatment, RSV MOI 1, A549
[10] = 4 h posttreatment, RSV MOI 5, nuclear extracts
[11] = 15 h posttreatment, RSV MOI 1, nuclear extracts

`CCCNc1ccc(NC(=O)c2cc(Cl)ccc2O)c(Cl)c1` [Compound 11] was tested, and the “RSV-induced NF-κB activation (luciferase reporter)” value (from here on “RSV-induced NF-κB activation”) (NF-κB [1]; [8]) was “significantly inhibited”, the “RSV-induced NF-κB activation” value (NF-κB [1]; [9]) was “dramatically suppressed” and the “RSV-induced MIP-1β” value [2] was “capable to inhibit”. The “RSV-induced IRF3 activation (luciferase reporter)” value (“RSV-induced IRF3 activation” below) (IRF3 [3]; [8]) was “significantly inhibited” and the “RSV-induced IRF3 activation” value (IRF3 [3]; [9]) was “dramatically suppressed”.

With `CC(C)Nc1ccc(NC(=O)c2cc(Cl)ccc2O)c(Cl)c1` [Compound 12] the “RSV-induced NF-κB activation” value (NF-κB [1]; [8]) was “significantly inhibited”, the “RSV-induced NF-κB activation” value (NF-κB [1]; [9]) was “dramatically suppressed” and the “RSV-induced IL-6” value [2] was “no suppression”. For the same molecule, the “RSV-induced MIP-1α” value [2] was “no suppression”, the “RSV-induced TNF-α” value [2] was “no suppression” and the “RSV-induced IRF3 activation” value (IRF3 [3]; [8]) was “significantly inhibited”. The “RSV-induced IRF3 activation” value (IRF3 [3]; [9]) was “dramatically suppressed”.

For `CC1(Nc2ccc(NC(=O)c3cc(Cl)ccc3O)c(Cl)c2)CCCCC1` [Compound 15, 5-Chloro-N-(2-chloro-4-((1-methylcyclohexyl)amino)phenyl)-2-hydroxybenzamide], the “RSV-induced NF-κB activation” value (NF-κB [1]; [8]) was “significantly inhibited”, the “RSV-induced NF-κB activation” value (NF-κB [1]; [9]) was “no effect; also recorded: failed to inhibit” and the “nuclear translocation of IRF3” value (IRF3 [4]; 4 h posttreatment, RSV MOI 5) was “significantly decreased”. For the same molecule, the “RSV-induced IRF3 phosphorylation at Ser396” value (IRF3 [4]; [10]) was “significantly decreased”, the “nuclear translocation of IRF3” value (IRF3 [4]; 15 h posttreatment, RSV MOI 1) was “significantly decreased” and the “RSV-induced IRF3 phosphorylation at Ser396” value (IRF3 [4]; [11]) was “significantly decreased”. For the same molecule, the “IRF-3 total protein level in the cell” value (IRF3 [4]) was “undetectable or minimal impact”, the RSV protein expression [5] was “comparable” and the “expression of viral P, M, N and F proteins” value [5] was “decreased”. The viral genome copies (RSV; 15 h posttreatment) was “significantly decreased”, the viral genome copies (RSV; 24 h posttreatment) was “significantly decreased” and the “RSV-induced IL-6” value [2] was “could inhibit”. The “RSV-induced MIP-1β” value [2] was “capable to inhibit”, the “RSV-induced TNF-α” value [2] was “able to inhibit” and the “RSV-induced cytokines/chemokines (all tested immune mediators)” value [2] was “inhibited the induction of all tested immune mediators”. The “Poly I:C-activated IRF-3 (luciferase reporter)” value (IRF-3) was “suppressed”, the “TNF-α-activated NF-κB (luciferase reporter)” value (NF-κB [6]) was “not impacted” and the “RSV-induced IRF3 activation” value (IRF3 [3]; [8]) was “significantly inhibited”. For the same molecule, the “RSV-induced IRF3 activation” value (IRF3 [3]; [9]) was “suppressed”, the “Poly I:C-induced NF-κB activation (luciferase reporter)” value (NF-κB [7]) was “only impacted by compound 22, not 15” and the “RSV-induced p65 Ser276 phosphorylation” value (p65; 4 h posttreatment, RSV MOI 5) was “not affected”. For the same molecule, the “RSV-induced p65 Ser536 phosphorylation” value (p65; 4 h posttreatment, RSV MOI 5) was “suppressed”, the “nuclear translocation of p65” value (p65; 4 h posttreatment, RSV MOI 5) was “suppressed” and the “RSV-induced p65 Ser276 phosphorylation” value (p65; 15 h posttreatment, RSV MOI 1) was “no effect”. The “RSV-induced p65 Ser536 phosphorylation” value (p65; 15 h posttreatment, RSV MOI 1) was “impaired”, the “nuclear translocation of p65” value (p65; 15 h posttreatment, RSV MOI 1) was “decreased” and the “p65 total protein level in the cell” value (p65) was “undetectable or minimal impact”.

`O=C(Nc1ccc(NCc2cccnc2)cc1Cl)c1cc(Cl)ccc1O` [Compound 19, 5-Chloro-N-(2-chloro-4-((pyridin-3-ylmethyl)amino)phenyl)-2-hydroxybenzamide] was tested, and the “RSV-induced NF-κB activation” value (NF-κB [1]; [8]) was “no suppression”, the “RSV-induced NF-κB activation” value (NF-κB [1]; [9]) was “no effect” and the “RSV-induced cytokines/chemokines (all tested immune mediators)” value [2] was “did not show any inhibitory effect”. For the same molecule, the “RSV-induced IRF3 activation” value (IRF3 [3]; [8]) was “no suppression” and the “RSV-induced IRF3 activation” value (IRF3 [3]; [9]) was “no effect”.

For `O=C(Nc1ccc(NCc2ccco2)cc1Cl)c1cc(Cl)ccc1O` [Compound 22, 5-Chloro-N-(2-chloro-4-((furan-2-ylmethyl)amino)phenyl)-2-hydroxybenzamide], the “RSV-induced NF-κB activation” value (NF-κB [1]; [8]) was “significantly inhibited”, the “RSV-induced NF-κB activation” value (NF-κB [1]; [9]) was “dramatically suppressed” and the “nuclear translocation of IRF3” value (IRF3 [4]; 4 h posttreatment, RSV MOI 5) was “significantly decreased”. For the same molecule, the “RSV-induced IRF3 phosphorylation at Ser396” value (IRF3 [4]; [10]) was “significantly decreased”, the “nuclear translocation of IRF3” value (IRF3 [4]; 15 h posttreatment, RSV MOI 1) was “significantly decreased” and the “RSV-induced IRF3 phosphorylation at Ser396” value (IRF3 [4]; [11]) was “significantly decreased”. For the same molecule, the “IRF-3 total protein level in the cell” value (IRF3 [4]) was “undetectable or minimal impact”, the RSV protein expression [5] was “comparable” and the “expression of viral P, M, N and F proteins” value [5] was “decreased”. The viral genome copies (RSV; 15 h posttreatment) was “significantly decreased”, the viral genome copies (RSV; 24 h posttreatment) was “significantly decreased” and the “RSV-induced IL-6” value [2] was “no suppression; also recorded: enhanced”. The “RSV-induced MIP-1α” value [2] was “no suppression”, the “RSV-induced TNF-α” value [2] was “no suppression” and the “Poly I:C-activated IRF-3 (luciferase reporter)” value (IRF-3) was “suppressed”. For the same molecule, the “RSV-induced IRF3 activation” value (IRF3 [3]; [8]) was “significantly inhibited”, the “RSV-induced IRF3 activation” value (IRF3 [3]; [9]) was “dramatically suppressed” and the “Poly I:C-induced NF-κB activation (luciferase reporter)” value (NF-κB [7]) was “impacted”. For the same molecule, the “RSV-induced p65 Ser276 phosphorylation” value (p65; 4 h posttreatment, RSV MOI 5) was “not affected”, the “RSV-induced p65 Ser536 phosphorylation” value (p65; 4 h posttreatment, RSV MOI 5) was “suppressed” and the “nuclear translocation of p65” value (p65; 4 h posttreatment, RSV MOI 5) was “suppressed”. For the same molecule, the “RSV-induced p65 Ser276 phosphorylation” value (p65; 15 h posttreatment, RSV MOI 1) was “robustly suppressed”, the “RSV-induced p65 Ser536 phosphorylation” value (p65; 15 h posttreatment, RSV MOI 1) was “robustly suppressed” and the “nuclear translocation of p65” value (p65; 15 h posttreatment, RSV MOI 1) was “robustly suppressed”. The “p65 total protein level in the cell” value (p65) was “undetectable or minimal impact”.

In the case of `CCCN(CCC)c1ccc(NC(=O)c2cc(Cl)ccc2O)c(Cl)c1` [Compound 26], the “RSV-induced NF-κB activation” value (NF-κB [1]; [8]) was “significantly inhibited”, the “RSV-induced NF-κB activation” value (NF-κB [1]; [9]) was “dramatically suppressed” and the “RSV-induced TNF-α” value [2] was “able to inhibit”. The “RSV-induced IRF3 activation” value (IRF3 [3]; [8]) was “significantly inhibited” and the “RSV-induced IRF3 activation” value (IRF3 [3]; [9]) was “dramatically suppressed”.

For `O=C(Nc1ccc(N2CCOCC2)cc1Cl)c1cc(Cl)ccc1O` [Compound 28, 5-Chloro-N-(2-chloro-4-morpholinophenyl)-2-hydroxybenzamide], the “RSV-induced NF-κB activation” value (NF-κB [1]; [8]) was “significantly inhibited”, the “RSV-induced NF-κB activation” value (NF-κB [1]; [9]) was “dramatically suppressed” and the “RSV-induced IL-6” value [2] was “no suppression”. For the same molecule, the “RSV-induced MIP-1α” value [2] was “no suppression”, the “RSV-induced TNF-α” value [2] was “no suppression” and the “RSV-induced IRF3 activation” value (IRF3 [3]; [8]) was “significantly inhibited”. The “RSV-induced IRF3 activation” value (IRF3 [3]; [9]) was “dramatically suppressed”.

`CS(=O)(=O)CCCn1c(Cn2c(=O)n(CC(F)(F)F)c3ccncc32)cc2cc(Cl)ccc21` [JNJ-53718678, reference compound] was tested, and the viral genome copies (RSV; 15 h posttreatment) was “did not affect” and the viral genome copies (RSV; 24 h posttreatment) was “slightly decreased”.

For `O=C(Nc1ccc([N+](=O)[O-])cc1Cl)c1cc(Cl)ccc1O` [Niclosamide], the cell death (A549 cells) was “about 24%”.
